Experimental data from ChEMBL document CHEMBL1671780, “Analogues of σ receptor ligand 1-cyclohexyl-4-[3-(5-methoxy-1,2,3,4-tetrahydronaphthalen-1-yl)propyl]piperazine (PB28) with added polar functionality and reduced lipophilicity for potential use as positron emission tomography radiotracers” (J Med Chem, 2011).

Experiments:
[1] = target: Sigma non-opioid intracellular receptor 1 (Cavia porcellus, UniProt Q60492); experiment: Displacement of [3H]-(+)-pentazocine from sigma 1 receptor in Dunkin guinea pig brain membrane without cerebellum; type: cell membranes
[2] = Displacement of [3H]DTG from sigma 2 receptor in Wistar Hannover rat liver membrane in presence of (+)-pentazocine; type: cell membranes
[3] = Inhibition of P-gp in MDCK-MDR1 cells by calcein-AM assay; type: cell-based, Canis lupus familiaris
Summary of the method: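 MDCK-MDR1 cells overexpressing P-gp, grown in high-glucose DMEM with 10% FBS, were seeded at 50 000 cells/well and left overnight to reach confluence. Compound preincubated 30 min at 37 °C, then calcein-AM (2.5 μM final) added for a further 30 min. Cells washed with ice-cold PBS and fluorescence read at ex 485/em 535 nm relative to untreated cells. EC50 fitted from % fluorescence increase versus log dose.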

SK-N-SH [4] = experiment: Antiproliferative activity against human SK-N-SH cells at 100 uM after 48 hts by MTT assay; type: functional
[5] = Lipophilicity, log P of the compound; type: physicochemical; conditions: octanol/water
[6] = Octanol-aqueous phases partition coefficient, log D of the compound at pH 7.4; type: physicochemical; conditions: octanol/aqueous phase
SK-N-SH [7] = experiment: Antiproliferative activity against human SK-N-SH cells after 48 hts by MTT assay; type: functional, cell-based
Summary of the method: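 SK-N-SH neuroblastoma cells grown in RPMI 1640 with 10% FBS, glutamine, pyruvate and nonessential amino acids at 37 °C, 5% CO2. Seeded at 30 000 cells/well, then exposed next day to drug (0.1 μM-100 μM; solvent controls included). MTT 0.5 mg/mL added for 3 h at 37 °C after 48 h exposure, formazan dissolved in DMSO, absorbance read at 570 and 630 nm. EC50 from nonlinear curve fitting; means of ≥2 experiments.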

[8] = target: Sigma non-opioid intracellular receptor 1 (Cavia porcellus) (UniProt Q60492); experiment: Displacement of [3H]-(+)-pentazocine from sigma 1 receptor in Dunkin guinea pig brain membrane without cerebellum at 10^-12M; type: cell membranes
Summary of the method: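 σ1 binding with (+)-[3H]-pentazocine on guinea pig brain membranes lacking cerebellum; percent inhibition of specific binding recorded at a single 10-12 M test concentration. Means of ≥3 separate experiments.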

Sequence of Sigma non-opioid intracellular receptor 1 (Q60492 whole entry): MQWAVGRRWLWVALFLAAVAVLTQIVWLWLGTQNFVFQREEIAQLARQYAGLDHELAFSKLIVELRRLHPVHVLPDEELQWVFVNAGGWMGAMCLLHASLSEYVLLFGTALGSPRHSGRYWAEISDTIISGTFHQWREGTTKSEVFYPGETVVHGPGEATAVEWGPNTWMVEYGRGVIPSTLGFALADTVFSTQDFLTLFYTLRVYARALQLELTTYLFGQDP
Sequence of Sigma non-opioid intracellular receptor 1 (Cavia porcellus) (Q60492 whole entry): as above

| SMILES | Ki [1] | Ki [2] | EC50 [3] | inhibition at 100 µM (SK-N-SH [4]) | logP [5] | logD [6] | EC50 (SK-N-SH [7]) | inhibition [8] |
| --- | --- | --- | --- | --- | --- | --- | --- | --- |
| COc1cccc2c1CCCC2NCCN1CCN(C2CCCCC2)CC1 (racemic) | 23.9 nM | 8.49 nM | 10000 nM | 48% | 3.05 | 0.89 | – | – |
| COc1cccc2c1CCC[C@@H]2CCCN1CCN(C2CCCCC2)CC1 | – | 0.49 nM | 4400 nM | – | – | – | 9070 nM | – |
| COc1cccc2c1OCCC2CCCN1CCN(C2CCCCC2)CC1 (racemic) | 12.5 nM | 9.72 nM | 5200 nM | 100% | – | – | – | – |
| COc1cccc2c1CCCC2OCCN1CCN(C2CCCCC2)CC1 (racemic) | 3.9 nM | 9.03 nM | 2400 nM | 72% | – | – | – | – |
| COc1cccc2c1CCC[C@H]2NCCN1CCN(C2CCCCC2)CC1 | 13.6 nM | 14.4 nM | 9800 nM | 31% | – | – | – | – |
| COc1cccc2c1CCC[C@@H]2NC(=O)CN1CCN(C2CCCCC2)CC1 | 94.6 nM | 5.92 nM | 8100 nM | 100% | – | – | – | – |
| COc1cccc2c1CCCC2NC(=O)CN1CCN(C2CCCCC2)CC1 (racemic) | 12.6 nM | 13.3 nM | 8800 nM | 68% | 3.69 | 2.38 | – | – |
| COc1cccc2c1CCC[C@@H]2NCCN1CCN(C2CCCCC2)CC1 | 23.3 nM | 8.52 nM | 3200 nM | 33% | – | – | – | – |
| COc1cccc2c1CCC[C@H]2OCCN1CCN(C2CCCCC2)CC1 | 2.17 nM | 11.1 nM | 5300 nM | 91% | – | – | – | – |
| COc1cccc2c(NCCN3CCN(C4CCCCC4)CC3)cccc12 | 5.44 nM | 18.5 nM | 3600 nM | – | 4.08 | 2.88 | 44000 nM | – |
| COc1cccc2c(NC(=O)CN3CCN(C4CCCCC4)CC3)cccc12 | 42.6 nM | 23.2 nM | 9100 nM | 75% | 3.44 | 2.18 | – | – |
| COc1cccc2c1CCCC2N(C)CCN1CCN(C2CCCCC2)CC1 (racemic) | 4.17 nM | 15.3 nM | 8800 nM | 82% | 4.83 | 1.83 | – | – |
| COc1cccc2c1CCC[C@H]2NC(=O)CN1CCN(C2CCCCC2)CC1 | 20.4 nM | 10.1 nM | 6600 nM | 100% | – | – | – | – |
| COc1cccc2c1CCC[C@@H]2OCCN1CCN(C2CCCCC2)CC1 | 3.24 nM | 4.71 nM | 1700 nM | 93% | – | – | – | – |
| COc1cccc2c1CCCC2CCCN1CCN(C2CCCCC2)CC1 (racemic) | – | 0.68 nM | 3000 nM | – | 5.08 | 3.99 | 9040 nM | – |
| COc1cccc2c(OCCN3CCN(C4CCCCC4)CC3)cccc12 | – | 2.4 nM | 3400 nM | – | 3.94 | 2.88 | 41600 nM | 65% |
| COc1cccc2c1CCC[C@H]2CCCN1CCN(C2CCCCC2)CC1 | – | 1.18 nM | 3800 nM | – | – | – | 9370 nM | – |
